# Experimental data reported in PMC8851646 (ACS Omega, 2022).
# Read-outs that look alike come from different tables or passages of the source.
# How the values were obtained:
# [1] = system: K. pneumoniae NB29017 co-cultured with T. pyriformis; test: T. pyriformis/K. pneumoniae; type: cell-based, Klebsiella pneumoniae; conditions: for activity in the Tp/Kp assay: manual pilot screens and D1 analog set
# [2] = Compound stability, LC-MS of freshly dissolved powder; type: physicochemical; conditions: impure by LC–MS from freshly dissolved powder
# [3] = system: K. pneumoniae wbbM mutant (NB29018) co-cultured with T. pyriformis; test: Tp/Kp co-culture assay with cell surface-defective wbbM mutant; type: cell-based, Klebsiella pneumoniae; conditions: Tp threshold 4625–18,500 Tp/mL
# [4] = Cytotoxicity in K562 cells; type: cell-based; conditions: human
# K. pneumoniae NB29017 [5] = test: Electron microscopy of cell surface material; type: cell-based, Klebsiella pneumoniae; conditions: grown in SM medium with 32 μg/mL compound
# In short: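 K. pneumoniae NB29017 grown overnight with shaking at 37 °C in 10 mL SM medium, with or without test compound at 32 μg/mL. Diluted 1:50 into the same medium and grown to OD600 of about 2. Cells pelleted at 3000g and washed in Na-cacodylate pH 7.2. Fixed 2 h at 4 °C (2.5% glutaraldehyde, 1% tannic acid, 0.1 M Na-cacodylate, pH 7.2). Pelleted, taken up in cacodylate buffer and examined by electron microscopy.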
# Staphylococcus aureus = test: Antibacterial MIC, Gram-positive control; type: cell-based; conditions: read-out: MIC Sa
# K. pneumoniae NB29017 [6] = test: Qualitative inhibition of mucoid appearance of colonies on solid LB agar; type: cell-based, Klebsiella pneumoniae; conditions: 4 fully mucoid, 0 nonmucoid, by eye
# In short: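 Test compound dissolved in DMSO (12.8 mg/mL stock) and mixed into melted LB agar at 0–16 μg/mL final, then set in six-well plates. Mucoid wild-type NB29017 streaked for single colonies in each well. Plates incubated 18 h at 37 °C, then 2 h at 4 °C. Mucoid appearance scored by eye from 0 (none) to 4 (normal hypermucoid).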
# Red blood cell hemolysis = type: cell-based, sheep; conditions: sheep, erythrocytes from defibrinated sheep blood, pH 7.5
# [7] = read-out: IC50 Tp/Kp, Table 1, freshly dissolved powder, top concentration 20 μM
# [8] = read-out: Tp/Kp IC50, Table 2, expressed as μg/mL for comparison to agar values
# [9] = read-out: Tp/Kp IC50, archived powder, side by side on the same assay plate, Tp set at 25000
# [10] = read-out: Tp/Kp IC50, resynthesis batch, side by side on the same assay plate, Tp set at 25000
stability [2],SMILES,activity in the Tp/Kp assay [1],activity in the Tp/Kp wbbM assay [3],IC50 [4] [nM],surface polysaccharide material by electron microscopy (K. pneumoniae NB29017 [5]),"IC50 [1, 7] [nM]","IC50 [1, 8] [µg/mL]","IC50 [1, 9] [nM]","IC50 [1, 10] [nM]",MIC (Staphylococcus aureus) [µg/mL],qualitative score on solid medium (K. pneumoniae NB29017 [6]; 1 μg/mL compound in agar),qualitative score on solid medium (K. pneumoniae NB29017 [6]; 2 μg/mL compound in agar),qualitative score on solid medium (K. pneumoniae NB29017 [6]; 4 μg/mL compound in agar),qualitative score on solid medium (K. pneumoniae NB29017 [6]; 8 μg/mL compound in agar),qualitative score on solid medium (K. pneumoniae NB29017 [6]; 16 μg/mL compound in agar),hemolysis at 1 h (Red blood cell hemolysis) [%]
–,"Oc1nc(S)nnc1-c1cccs1 [B1, OC1N=C(S)N=NC=1C2=CC=CS2]",active,–,–,–,–,–,–,–,–,–,–,–,–,–,–
–,"COc1nc(SC)nnc1C [Di, COc1nc(nnc1C)SC]",inactive,–,–,–,–,–,–,–,–,–,–,–,–,–,–
–,"Cc1cc(O)c(C)c(O)c1C(=O)O [compound 9, Cc1cc(O)c(C)c(O)c1C(O)=O]",active,–,–,–,–,–,–,–,–,–,–,–,–,–,–
–,"O=C(O)c1ccccc1O [compound 10, OC(=O)c1ccccc1O]",active,–,–,–,–,–,–,–,–,–,–,–,–,–,–
–,"Cc1cccc(O)c1C(=O)O [compound 16, Cc1cccc(O)c1C(O)=O]",active,–,–,–,–,–,–,–,–,–,–,–,–,–,–
unstable,"CCOC(=O)/C(=N\NC(N)=S)c1cccs1 [compound 25, CCOC(=O)/C(=N\NC(N)=S)/C1=CC=CS1]",–,–,–,–,–,–,–,–,–,–,–,–,–,–,–
–,"Cc1nnc(-c2ccccc2)nc1O [compound 34, Cc1nnc(nc1O)c2ccccc2]",active,retained activity,–,–,–,–,–,–,–,–,–,–,–,–,–
–,"Cc1nnc(SCC(=O)Nc2ccc(Br)cc2)nc1O [compound 35, Cc1nnc(nc1O)SCC(=O)Nc2ccc(Br)cc2]",active,retained activity,–,–,–,–,–,–,–,–,–,–,–,–,–
–,"COc1ccc(-c2csc(NC(=O)c3ccc(C(=O)Nc4nc(-c5ccc(OC)c(OC)c5)cs4)s3)n2)cc1OC [compound 62, COc1ccc(cc1OC)C5=CSC(NC(=O)C2=CC=C(S2)C(=O)NC3=NC(=CS3)c4cc(OC)c(cc4)OC)=N5]",–,retained potency,> 210000,devoid of any surface material,1,0.001,1.7,0.67,> 32,2,0,0,0,0,11.7
–,"CCOC(=O)c1ccc2nc(NC(=O)c3cccs3)sc2c1 [compound 64, CCOC(=O)c3ccc2N=C(NC(=O)C1=CC=CS1)Sc2c3]",–,retained potency,> 386000,–,120,0.04,362,186,> 128,0,0,0,0,0,14.9
–,"CCOc1ccc2nc(NC(=O)c3cc(=O)c4ccc(C)cc4o3)sc2c1 [compound 65, CCOc4ccc3N=C(NC(=O)C2=CC(=O)c1ccc(C)cc1O2)Sc3c4]",–,–,> 168000,–,70,0.03,–,–,> 128,2,2,2,2,1,1.5
–,"O=C(Nc1nnc(Cl)s1)c1ccco1 [compound 67, O=C(NC1=NN=C(Cl)S1)C2=CC=CO2]",–,–,> 557000,–,490,0.11,–,–,> 128,1,0,0,0,0,1.5
–,"Cc1cc(C)c2c(=O)cc(C(=O)Nc3nc4ccc(F)cc4s3)oc2c1 [compound 68, Cc2cc(C)c1C(=O)C=C(Oc1c2)C(=O)NC4=Nc3ccc(F)cc3S4]",–,–,> 348000,–,910,–,–,–,> 128,3,3,1,1,1,2.2
–,"COc1ccc(Br)c(/C=N/NC(=O)COc2ccc(-c3ccccc3)cc2)c1 [compound 69, COc3ccc(Br)c(/C=N/NC(=O)COc1ccc(cc1)c2ccccc2)c3]",–,–,> 291000,–,50,–,–,–,> 128,0,0,0,0,0,4.1
–,"O=C(/C=C/c1ccccc1)Nc1ccc(C(=O)Nc2nccs2)cc1 [compound 70, O=C(/C=C/c1ccccc1)Nc2ccc(cc2)C(=O)NC3=NC=CS3]",–,–,> 367000,–,1100,–,–,–,> 128,3,1,0,0,0,17.6
–,"CC12CC3(C)CC(C(=O)O)(C1)CC(C(=O)O)(C2)C3 [compound 73, CC12CC3(C)CC(C1)(CC(C2)(C3)C(O)=O)C(O)=O]",–,–,> 508000,–,1100,–,–,–,> 128,4,3,3,3,2,2.8
–,"CCOc1ccc2nc(NC(=O)c3ccc4ncsc4c3)sc2c1 [compound 74, CCOc4ccc3N=C(NC(=O)c2ccc1N=CSc1c2)Sc3c4]",–,–,> 361000,–,370,–,–,–,> 128,2,0,0,0,0,26.9
–,"CCOc1cccc(C(=O)Nc2ccc(-c3nc4ccccc4[nH]3)cc2)c1 [compound 79, CCOc1cccc(c1)C(=O)Nc2ccc(cc2)C4Nc3ccccc3N=4]",–,–,341000,–,1330,–,–,–,> 128,2,2,2,2,–,40.6
–,"CCCCNC(=O)NS(=O)(=O)c1cccs1 [compound 82, CCCCNC(=O)NS(=O)(=O)C1=CC=CS1]",–,–,> 489000,–,2580,–,–,–,> 128,4,4,3,3,2,7.4
–,"O=C(O)c1cc(Br)ccc1F [compound 166, OC(=O)c1cc(Br)ccc1F]",–,–,> 584000,–,1300,–,–,–,> 128,–,–,–,–,–,2.5
–,"CCN(CC)/C(N)=N\c1ccc(NC(=O)c2ccc(C(=O)Nc3ccc(/N=C(\N)N(CC)CC)cc3)cc2)cc1 [compound 170, CCN(CC)/C(/N)=N/c1ccc(cc1)NC(=O)c2ccc(cc2)C(=O)Nc3ccc(cc3)\N=C(\N)/N(CC)CC]",–,–,102000,–,2200,–,–,–,8,–,–,–,–,–,1.9
–,"O=[N+]([O-])c1cnc2ccc(Cl)cc2c1O [compound 182, [O-][N+](=O)c2cnc1ccc(Cl)cc1c2O]",–,–,75400,–,420,–,–,–,> 128,–,–,–,–,–,2.4
–,"O=C(CCCN1CCC(O)(c2ccc(Br)cc2)CC1)c1ccc(F)cc1 [compound 185, OC2(CCN(CCCC(=O)c1ccc(F)cc1)CC2)c3ccc(Br)cc3]",–,–,16500,–,850,–,–,–,> 128,–,–,–,–,–,4.5
–,"COC1C(OC(C)=O)CC(=O)OC(C)CC2OC2/C=C/C(=O)C(C)CC(CC=O)C1OC1OC(C)C(OC2CC(C)(O)C(OC(=O)CC(C)C)C(C)O2)C(N(C)C)C1O (centres unmarked) [compound 186, COC4C(OC2OC(C)C(OC1CC(C)(O)C(OC(=O)CC(C)C)C(C)O1)C(C2O)N(C)C)C(CC=O)CC(C)C(=O)/C=C/C3OC3CC(C)OC(=O)CC4OC(C)=O]",–,–,8540,–,5400,–,–,–,2,–,–,–,–,–,–
–,"Cc1nc(O)n2ncc(Br)c2n1 [compound 187, CC2=NC1=C(Br)C=NN1C(O)=N2]",–,–,> 559000,–,160,–,–,–,> 128,–,–,–,–,–,2.5
–,"C=CC1(C)CC(OC(=O)CSc2ccc(N)cc2)C2(C)C(C)CCC3(CCC(=O)C32)C(C)C1O (centres unmarked) [compound 191, C=CC4(C)CC(OC(=O)CSc1ccc(N)cc1)C2(C)C(C)CCC3(CCC(=O)C23)C(C)C4O]",–,–,35800,–,3220,–,–,–,≤ 0.06,–,–,–,–,–,2
